Kir21 inh = inhibitors of mouse Kir2.1 inward-rectifier potassium channel; HEK293-Kir2.1, FluxOR thallium flux fluorescence; hits give low values; P35561; B-score at 10 µM; 0.85% of 310,000 active;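 active means fluorescence ratio B-score at or below minus 3 SD of library scores, with starting-brightness B-score within 2 SD, cut at about -4.2 in these data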;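 further: channel flux triggered by added potassium and thallium sulfate stimulus; B-score of peak minus minimum fluorescence over baseline after thallium stimulus; more negative B-score means stronger Kir2.1 block with less thallium influx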
Target sequence (P35561 whole entry, looked up): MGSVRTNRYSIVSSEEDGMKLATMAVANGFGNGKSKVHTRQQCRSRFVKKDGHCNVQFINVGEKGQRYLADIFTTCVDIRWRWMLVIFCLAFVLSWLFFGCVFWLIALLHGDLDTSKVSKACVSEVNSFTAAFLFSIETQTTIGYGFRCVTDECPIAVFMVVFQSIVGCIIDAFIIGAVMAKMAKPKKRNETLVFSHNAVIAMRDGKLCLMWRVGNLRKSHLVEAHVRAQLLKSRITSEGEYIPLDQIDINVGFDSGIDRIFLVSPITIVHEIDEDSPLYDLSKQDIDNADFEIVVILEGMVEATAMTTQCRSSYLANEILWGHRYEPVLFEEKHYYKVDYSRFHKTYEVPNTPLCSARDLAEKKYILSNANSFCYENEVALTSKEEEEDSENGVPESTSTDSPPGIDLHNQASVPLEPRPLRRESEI
KCNQ1 act = potentiates or activates the human KCNQ1 potassium channel; 0.35% of 310,000 active; B-score at 10 µM; AID 2648; CHO-K1 KCNQ1, thallium flux FluxOR fluorescence; hits give high values; P51787;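 active means fluorescence ratio B-score, a plate-corrected score, at least three library SD, with initial intensity B-score within 5 SD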
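Material: CHO-K1 cells stably expressing KCNQ1. Medium: assay buffer for compound exposure, DMSO matched across wells. Reagent: K+/Tl+ depolarizing stimulus. Compound dosing: single-concentration screen. Times: 37 °C overnight plating, 90-min dark dye load, 20-min compound pretreatment. Technique: FluxOR Tl+ flux fluorescence.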
KCNK9 inh = human KCNK9 channel inhibition; B-score at 10 µM; AID 488922; Q9NPC2; HEK293 KCNK9, FluxOR thallium flux fluorescence; hits give low values; 1.2% of 310,000 active;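 active means ratio B-score over 3 SD below the library mean, with starting fluorescence within 5 SD of its mean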;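 further: negative B-score means less thallium flux so channel inhibition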
KCNQ1 block = human KCNQ1 channel inhibition. P51787. CHO-K1 KCNQ1, FluxOR thallium flux fluorescence; hits give high values. B-score at 10 µM. 1.3% of 310,000 active. AID 2642;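 active means compounds whose thallium flux B-score, printed positive for inhibition, exceeds three library SD while starting fluorescence stays within three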;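 further: channel opened by potassium depolarization with thallium stimulus after 20 min compound exposure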
hERG protect = shields human hERG channel from block by proarrhythmic agents. AID 1511. 0.51% of 310,000 active. CHO-hERG, FluxOR thallium flux, dofetilide IC70 present. Q12809. activation (rescue from dofetilide block), less the hit threshold, % at 10 µM;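 active means activation above the mean of controls blocked by dofetilide plus 5 SD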;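 further: thallium influx through hERG after potassium depolarization seen as dye fluorescence rise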
KCNK3 block = human KCNK3 channel inhibition, primary screen | O14649 | CHO-KCNK3 thallium flux, FluxOR fluorescence; hits give low values | B-score at 10 µM | 0.84% of 340,000 active;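 active means B-score under library mean minus 4 SD, starting fluorescence ratio at most library mean plus 5 SD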;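 further: more negative B-score means stronger inhibition of thallium flux through KCNK3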
KCNK9 inh conf = confirmation of human KCNK9 potassium channel inhibitors; inhibition, % at 10 µM; 43% of 4,900 active; shares compounds with KCNK9 inh; AID 492992; HEK293 KCNK9 cells, FluxOR thallium flux fluorescence;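 active means thallium signal inhibited by more than 5 SD of the compound-free buffer control wells, on both duplicate plates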;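 further: 0% = assay buffer control wells without compound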
Kir21 sel = mouse Kir2.1 off-target activity of KCNK9 modulators. shares compounds with KCNK9 inh. Kir2.1 cells, FluxOR thallium flux fluorescence. inhibition, % at 10 µM. 4% of 4,900 active;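 active means thallium signal drop more than 5 SD beyond the mean of the no-compound control wells, seen in both duplicate plates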;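 further: signal is fluorescence rise after thallium addition divided by baseline fluorescence; plate controls were assay buffer only for no effect and full block by chlorpromazine control for full effect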
KCNK9 uninduced = second counter-screen for KCNK9 modulators: effect in non-induced cells; shares compounds with KCNK9 inh; non-induced KCNK9-HEK293, FluxOR thallium flux; inhibition, % at 10 µM; 40% of 4,900 active; AID 492997;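 active means thallium signal drop beyond 5 SD of the untreated control mean, on both duplicate plates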;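 further: plate controls were buffer only IC0 wells for no effect and SID17386958 at its maximal inhibitory level for full effect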
The depositor's hits bear a star; i = inactive; · = not tested or not shown. Only some compounds are listed: those with a hit (about 3.7% of all), similar ones and a draw of the others.

SMILES	Kir21 inh	KCNQ1 act	KCNK9 inh	KCNQ1 block	hERG protect	KCNK3 block	KCNK9 inh conf	Kir21 sel	KCNK9 uninduced
COC(=O)C1=C(C)N(CCCC(=O)O)C(=O)NC1c1ccccc1Cl (stereo not given)	-0.71	i	i	i	-3.4	i	·	·	·
CCOC(=O)c1c(-c2ccccc2)csc1NC(=O)c1cc(S(=O)(=O)N2CCOCC2)ccc1C	0.64	i	i	i	-9.7	i	i	i	i
CCOC(=O)C1CCN(C(=O)c2cccnc2)CC1	0.55	i	i	i	0.4	i	·	·	·
O=C(O)c1ccc(Nc2nc3ccccc3nc2NS(=O)(=O)c2ccc(F)cc2)cc1	2.39	i	i	i	-13.3	i	·	·	·
CC(=O)Nc1ccc(N/C=C/C(=O)c2ccc(C)o2)cc1	-0.76	i	i	i	-4.5	i	·	·	·
Nc1cc2cccnc2cc1Cl	·	·	·	·	·	i	·	·	·
O=C(CN1C(=O)NC2(CCOc3ccccc32)C1=O)N1CCCCC1 (stereo not given)	·	·	·	·	·	i	·	·	·
CCOc1ccccc1N/C=C(\C#N)c1nc2ccccc2n1C	0.55	i	-10.9*	i	-5.1	i	i	i	i
CCCCSc1cnn(-c2ccccc2)c(=O)c1SCCCC	0.02	i	-9.88*	6*	-6.6	i	51.5%*	i	47.5%*
COc1cccc(-c2nn(C)c3sc(C(=O)Nc4ccc5c(c4)OCCO5)cc23)c1	0.63	i	i	i	-13.0	i	·	·	·
O=C(/C=C/c1ccc(S(=O)(=O)N2CCOCC2)cc1)OCC(=O)c1ccc([N+](=O)[O-])cc1	-0.02	i	i	i	-7.1	i	·	·	·
CC(C)(C)c1ccc(Cn2cnc(-c3ccc([N+](=O)[O-])cc3)c2)cc1	-0.81	i	i	i	-8.2	i	i	i	i
COc1ccc(/C=C/C(=O)c2ccccc2)cc1COc1ccc(F)cc1	0.57	i	-12.8*	i	-5.0	i	70.0%*	28.5%*	55.0%*
CCOC(=O)CC1COCCN1C(=O)c1ccc2oc(Cc3ccccc3)nc2c1 (stereo not given)	-1.07	i	i	i	-7.8	i	·	·	·
CC(C)(C)OC(=O)N1CCC[C@H]1c1nnc(SCc2ccc(Cl)cc2Cl)o1	-3.3	i	i	i	-5.4	i	·	·	·
COc1ccc(Cl)cc1NC(=O)CN(C)C(C)C(=O)NC(=O)NC1CCCCC1 (stereo not given)	0.94	i	i	i	-16.1	i	i	i	i
CCSC1=C(C#N)C2(CCCCC2)C(C#N)=C(N)N1	-2.06	i	i	i	-21.0	i	·	·	·
CCOC(=O)c1cc(-c2ccccc2)nc2nc(N(CC)CC)sc12	0.06	i	i	i	-9.2	i	·	·	·
CC(C)C[C@H]1C(=O)N2CCC[C@H]2[C@]2(O)O[C@](NC(=O)C3C=C4c5cccc6[nH]c(Br)c(c56)C[C@H]4N(C)C3)(C(C)C)C(=O)N12 (stereo not given in full)	1.44	i	i	7*	-8.6	i	i	i	i
CN(CC(=O)Nc1ccccc1Cl)C(=O)COC(=O)/C=C/c1cccc(C(F)(F)F)c1	·	·	·	·	·	i	·	·	·
COC(=O)c1ccc(C(C(=O)NC2CCCCC2)N(Cc2ccc(F)cc2)C(=O)Cc2cccs2)cc1 (stereo not given)	-1.48	i	-10.5*	i	-2.6	i	i	i	31.0%*
O=C(C1CCC1)N1CCc2cc(S(=O)(=O)N3CCCCC3)ccc21	-0.52	i	i	i	-7.4	i	·	·	·
COc1cc(N2CCCC2)c(OC)cc1/C=C(/C#N)c1cccc(F)c1	-3.45	i	-12.4*	7*	-20.4	-10.5*	61.0%*	35.0%*	50.0%*
CCOC(=O)C1CCN(Cc2cc(C(C)(C)C)c(O)c(C(C)(C)C)c2)CC1	-1.09	i	i	i	-11.1	i	i	i	i
Cc1ccc(S(=O)(=O)N2CCCC2CNC(=O)C(=O)Nc2ccc(F)cc2F)cc1 (stereo not given)	-0.92	i	i	i	-11.4	i	·	·	·
SMILES	Kir21 inh	KCNQ1 act	KCNK9 inh	KCNQ1 block	hERG protect	KCNK3 block	KCNK9 inh conf	Kir21 sel	KCNK9 uninduced
CC(C)(C)n1nnnc1C(c1cccnc1)N1CCN(C2CCCCC2)CC1 (stereo not given)	-2.71	i	i	i	-1.8	i	·	·	·
COc1ccc(OC)c(NC(=O)CSCc2cnn(-c3ccccc3)c2-n2cccc2)c1	-4.26*	i	i	i	-10.9	i	i	i	29.0%*
COC(=O)Cc1ccc(N(Cc2ccccc2F)S(=O)(=O)c2ccc(Cl)cc2)cc1	0.71	i	-12*	i	-16.6	i	60.0%*	i	40.0%*
O=c1c2ccccc2nc(N2CCN(c3ccccc3)CC2)n1Cc1ccccc1	-1.16	i	-13.3*	i	-8.7	i	61.5%*	i	39.5%*
CCN(CC(=O)NCc1cccs1)C(=O)c1ccc(NS(=O)(=O)c2ccc(C(C)=O)cc2)cc1	-0.47	i	i	i	-9.1	i	·	·	·
Cc1cc(C)c(S(=O)(=O)c2ccccc2Cl)c(=O)[nH]1	-0.34	i	i	i	-6.2	i	·	·	·
N#Cc1ccc(CSc2nnc(-c3ccccc3)n2Cc2ccco2)cc1	-1.73	i	i	i	-5.7	i	·	·	·
COCc1cc(C)nc(Nc2ccccc2OC)c1C#N	2.14	i	i	i	-7.7	i	·	·	·
COc1ccc2[nH]c(C)c(CCN(Cc3cccs3)C(=S)Nc3ccc(F)cc3)c2c1	1.41	i	-11.8*	6*	-6.8	-16.7*	42.0%*	i	27.0%*
COc1ccc(-c2cc(C)no2)cc1S(=O)(=O)N1CCCN(Cc2ccccc2Cl)C1	-1.29	i	-15.6*	i	-7.0	i	32.0%*	i	32.0%*
CCOC(=O)C(=NCCCN(C)C)NNc1ccc(Br)cc1	-0.01	i	i	i	-6.0	i	·	·	·
COC(=O)[C@@H](NC(=O)N1CCC(Cc2ccccc2)CC1)C(C)C	0.85	i	i	i	-0.3	i	·	·	·
Cn1c(COc2ccc(Cl)cc2)nnc1SCC(=O)NC1CCCC1	-0.01	i	i	i	-3.4	i	·	·	·
